rCAG binder – binds r(CAG) RNA repeats | r(CAG) RNA repeat, TO-PRO-1 dye displacement fluorescence | inhibition, % at 3 µM | 370,000 tested, 1.3% active | AID 651821;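 active = inhibition above the plate cutoff, the mean of all test compounds on that plate plus 3 SD, cut at about 35% in these data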;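 note: 0% = DMSO alone and 100% = 100 µM mitoxantrone as full dye displacement; higher means more dye released from RNA so lower well fluorescence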
PRMT1 FP inh – inhibitors of human PRMT1; Q99873; recombinant PRMT1, activity-based probe fluorescence polarization; inhibition, % at 2.79 µM; 370,000 tested, 1.3% active; AID 652257;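 active = inhibition above about 21% made by adding two undisclosed values, limit read from the data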
Target sequence (Q99873 whole entry, looked up): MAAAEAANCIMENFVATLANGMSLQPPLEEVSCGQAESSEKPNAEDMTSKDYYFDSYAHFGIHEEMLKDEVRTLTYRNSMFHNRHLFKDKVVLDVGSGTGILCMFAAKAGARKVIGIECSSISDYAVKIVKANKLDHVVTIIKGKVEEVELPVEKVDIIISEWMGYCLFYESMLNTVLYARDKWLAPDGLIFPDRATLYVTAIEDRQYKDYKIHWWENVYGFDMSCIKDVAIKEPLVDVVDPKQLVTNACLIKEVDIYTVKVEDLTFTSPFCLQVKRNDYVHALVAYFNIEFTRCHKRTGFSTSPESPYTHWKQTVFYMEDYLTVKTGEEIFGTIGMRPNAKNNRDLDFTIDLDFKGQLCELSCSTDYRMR
mABHD4 FP – inhibits mouse alpha/beta hydrolase domain 4 | purified mABHD4, FP-Rh probe fluorescence polarization | inhibition, % at 8.92 µM | 370,000 tested, 0.54% active | AID 720543;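 active = inhibition exceeding the mean over every tested compound plus 3 SD, cut at about 30% in these data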;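 note: 0% = plate median of compound wells and 100% = S159A mutant with DMSO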
Target sequence (Q8VD66 whole entry, looked up, the tested form may be a part): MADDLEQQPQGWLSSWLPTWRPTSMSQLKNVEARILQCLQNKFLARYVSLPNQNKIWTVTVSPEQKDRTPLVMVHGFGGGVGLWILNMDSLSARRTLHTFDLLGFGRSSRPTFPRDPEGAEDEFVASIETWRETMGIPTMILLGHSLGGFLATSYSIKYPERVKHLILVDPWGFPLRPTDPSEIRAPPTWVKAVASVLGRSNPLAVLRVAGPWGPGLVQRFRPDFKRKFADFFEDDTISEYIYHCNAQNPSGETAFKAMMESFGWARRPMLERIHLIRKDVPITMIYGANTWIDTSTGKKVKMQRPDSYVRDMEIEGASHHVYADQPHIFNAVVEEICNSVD
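Assay system: mouse ABHD4 enzyme, wild type / Also added: fluorescent activity-based probe FP-Rh / Doses: single nominal dose of 8.92 µM, 0.89% DMSO final / Timing: 45 min compound pre-incubation plus 60 min probe step, 25 °C / Signal: FP readout, ex 525 nm / em 598 nm / Control set: S159A mutant/DMSO as 100%, compound-well median as 0%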
TCR CD3 inh – inhibitors of human TCR-CD3 interaction; TAMRA-labeled TCR probe fluorescence, biochemical; inhibition, % at 9.4 µM; 360,000 tested, 0.37% active; AID 651800; in the data active = inhibition above about 19%;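 note: recombinant mutant TCR 2C K166C tagged with TAMRA read by polarization; 0% = receptor in buffer alone and 100% = receptor with positive control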
SIAE primary – human SIAE inhibition, primary screen | SIAE FP-Rh probe binding, fluorescence polarization | 370,000 tested, 0.69% active | Q9HAT2 | inhibition, % at 9.66 µM;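 active = inhibition above a cutoff: mean of compounds within the control limits plus 3 SD of those, cut at about 17% in these data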;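 note: 0% = plate median of compound wells and 100% = probe without SIAE protein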
Starred values were filed as active, the others as inactive; . = no result shown. Shown are actives, neighbours in structure and some others; about 3.3% of the full set was active somewhere.

SMILES | rCAG binder | PRMT1 FP inh | mABHD4 FP | TCR CD3 inh | SIAE primary
Cc1ccc2cccc(NC3OC(=O)c4ccccc43)c2n1 (stereo unspecified) | 1.0 | 0.7 | 7.0 | 9.8 | 19.1*
CCc1noc(C)c1C(=O)NCCc1ccc(Cl)cc1 | -4.7 | -2.9 | -1.6 | 4.2 | -3.4
CC1=C(C(=O)N(C)C)CC(CC(=O)NCCCN(C)C)C(=O)N1CCC1=CCCCC1 (stereo unspecified) | -0.9 | 3.7 | 5.2 | -1.0 | -0.9
O=C(CCN1CCCCC1)Nn1c(=S)[nH]c2ccccc2c1=O | 1.5 | 24.2* | 1.2 | -3.1 | 4.2
N#Cc1c(NC(NC(=O)c2ccco2)C(=O)c2ccccc2)sc2c1CCCC2 (stereo unspecified) | 17.1 | 22.7* | 3.0 | 5.4 | -3.1
O=C(Nc1ccc(Nc2ccccc2)cc1)c1ccc(Cl)cc1 | 5.7 | -2.4 | 7.2 | -0.9 | 11.2
COc1ccc([C@H]2Oc3cc(O)cc(O)c3C(=O)C2[C@@H]2C(=O)c3c(O)cc(O)cc3O[C@@H]2c2ccc(OC)cc2)cc1 (stereo partly specified) | 58.1* | 1.0 | -88.8 | -6.0 | -42.0
CCCSc1nnc(NC(=O)c2ccco2)s1 | 0.9 | 3.6 | -3.2 | -3.6 | -2.1
CC(C)[C@H](NC(=O)OC(C)(C)C)C(=O)N1CCC(Oc2cccnc2)CC1 | -2.1 | -10.1 | 7.7 | . | 1.3
COc1ccc(CN(C)C(=O)C2CCCN(c3nc4ccccc4o3)C2)cc1 (stereo unspecified) | -1.8 | -10.1 | 1.0 | . | -1.7
C=CCN1C(=O)[C@@H](CC(=O)NCCCN2CCCC2=O)[C@]2(C(=O)OCC)CCCCC/C=C/12 | 0.8 | -1.2 | -0.8 | . | -5.3
CCC1CCc2c(sc(NC(=O)c3cnccn3)c2C(N)=O)C1 (stereo unspecified) | 0.8 | 24.3* | 7.1 | -6.6 | 3.1
COCCCN1C(=O)[C@H](CC(=O)NCc2ccc(OC)c(OC)c2)[C@]2(C(=O)OC)CCCCC=C12 | 1.8 | -3.9 | 5.3 | . | 4.7
O=C(Nc1ccc(F)cc1)OCCN1C(=O)CCC12CCC(c1ccccc1)CC2 (stereo unspecified) | 1.4 | 0.6 | 1.0 | . | -5.0
O=C(O)c1ccnc(SCC(=O)c2ccccc2)c1 | 6.3 | 22.9* | -2.2 | -3.7 | -4.6
Nc1ncnc2nc(SCc3ccc(Cl)cc3Cl)[nH]c12 | 4.4 | -1.9 | 6.9 | 5.0 | 21.3*
NS(=O)(=O)c1ccc(N=Nc2c(O)ccc3ccccc23)cc1 | 21.3 | -9.2 | 4.1 | 4.1 | 13.2
Cc1c(Cl)sn(-c2ccc(Cl)cc2)c1=O | -1.4 | 67.5* | 3.0 | -3.8 | -4.2
Cc1ccc(/C=C/C(=O)N2CCN(c3ccc(F)cc3)CC2)o1 | -8.0 | -0.6 | -0.5 | 5.6 | 5.4
O=C1C[C@H](c2ccc3ccccc3c2)N=C2N1/C(=C\c1ccccc1)[C@@H](c1ccccc1C(F)(F)F)N2Cc1ccc2c(c1)OCO2 | . | -8.2 | 2.6 | . | 0.3
CC(C)[C@@H](NC(=O)OC(C)(C)C)c1cc(C(=O)c2c(-c3ccccc3)[nH]c3ccccc23)c(N)s1 | 15.1 | 23.1* | -6.3 | -1.3 | -6.5
CC1(C(=O)NS(=O)(=O)c2ccccc2Cl)CCN1C(=O)C1(c2ccc(Cl)cc2)CCC1 (stereo unspecified) | 47.2* | -1.8 | 4.7 | -3.5 | -0.8
N#CC(c1ccc(Cl)cc1)c1ccc2c(C(F)(F)F)cc(C(F)(F)F)nc2n1 (stereo unspecified) | 3.9 | 0.5 | 14.1 | 6.5 | 22.8*
CCCN(CC1CC1)c1nc(C)nc2c1nnn2Cc1ccccc1 | 0.3 | -3.4 | -4.5 | . | -0.8
O=C(Nc1ccc(F)cc1)Nc1ccc(N2CCCC2)c(S(=O)(=O)Nc2ccccc2Cl)c1 | 37.0* | 4.1 | -22.3 | -7.7 | -67.6
SMILES | rCAG binder | PRMT1 FP inh | mABHD4 FP | TCR CD3 inh | SIAE primary
CCCCN1C(=O)N2Cc3ccccc3C2CS1(=O)=O (stereo unspecified) | -1.8 | 0.3 | -5.4 | . | -3.7
COc1cccc(NC(=S)NC(=O)/C=C/c2ccco2)c1 | 7.7 | 13.6 | 0.1 | -3.7 | -1.6
NC(=O)c1c(NC(NC(=O)c2ccco2)C(=O)c2ccc(Cl)cc2)sc2c1CCCC2 (stereo unspecified) | 13.2 | 24.3* | 7.3 | 3.0 | 9.7
CC(c1ccccc1)N1CC[C@H]2C=CC[C@@H](C(=O)Nc3ccc(F)c(F)c3)[C@H]2C1=O (stereo partly specified) | . | -1.7 | -4.2 | . | 10.0
N#C/C(=C/c1cn(-c2ccccc2)nc1-c1cccc(S(=O)(=O)N2CCOCC2)c1)C(=O)NCc1ccco1 | 2.2 | 23.5* | -1.1 | -4.2 | -3.3
Cc1ccc(S(=O)(=O)Nc2cc(C(F)(F)F)ccc2N2CCOCC2)c(C)c1 | -1.1 | -0.2 | -7.8 | -3.2 | -2.8
Cn1c(=S)c2[nH]c(SCCN)nc2n(C)c1=O | 9.2 | 9.4 | 38.6* | -5.8 | 5.0
CCCCc1cccc2[nH]cc(C)c12 | 6.5 | 1.3 | -1.5 | . | 7.3
O=CN/C=C/c1cc(O)ccc1O | 11.4 | 48.0* | 18.6 | 6.2 | 16.6
O=C(O)CCC(C(=O)O)n1c(O)c(C2=c3ccccc3=NC2=O)sc1=S (stereo unspecified) | 4.3 | 23.0* | 16.9 | 3.1 | 2.5
O=C(c1ccccc1NS(=O)(=O)c1ccc([N+](=O)[O-])cc1[N+](=O)[O-])N1O[C@@H]2C=C[C@H]1C2 | 35.1* | 16.7 | 19.8 | 0.3 | 3.5
c1ccc(CCn2nnnc2CN2CCCc3ccccc32)cc1 | 1.3 | 24.8* | -11.8 | -5.5 | 1.0
CCCCc1c(-c2ccccc2OC)ncn1CCc1cccc(OC)c1 | -3.5 | 1.5 | 3.9 | 1.9 | -1.2
COc1ccc2cc1Oc1ccc(cc1)C[C@H]1c3c(cc4c(c3Oc3cc5c(cc3OC)CCN(C)[C@@H]5C2)OCO4)CCN1C | 11.7 | 2.9 | -7.5 | -3.0 | 19.1*
COc1cc2nc(Nc3ccc(C)c(C)c3)nc(N)c2cc1OC | 7.3 | 2.9 | 28.1 | -3.4 | 7.7
O=C(NCc1cccs1)c1csc([C@@H]2O[C@H](CO)[C@H](O)[C@H](O)[C@H]2O)n1 | 2.0 | -5.7 | -3.0 | -7.0 | 5.2
CCn1cc(C(=O)Nc2ncccc2O)c(=O)c2cc(F)c(N3CCN(C(=O)c4ccco4)CC3)cc21 | 4.4 | 0.4 | 7.3 | 19.5* | 3.7
COc1ccc(NS(=O)(=O)c2cccc(C(=O)NCc3ccco3)c2)cc1 | 4.2 | 22.8* | -8.0 | -2.8 | -1.2
Cc1oc2c(O)c(O)ccc2c(=O)c1-c1cnn(-c2ccccc2)c1 | 19.3 | 26.3* | 21.7 | 9.8 | 5.4
COCCCNc1nc2c(c(=O)[nH]c(=O)n2C)n1CC(O)COc1ccccc1C (stereo unspecified) | -2.4 | 0.5 | 6.7 | 7.2 | 18.6*
O=C(C[C@H]1C[C@H](C(=O)N2CCOCC2)[C@@]2(CCC3CCCC3)c3[nH]c4cc(-c5ccco5)ccc4c3CCN2C1=O)NCc1ccco1 | 13.6 | 21.7* | 0.0 | -10.6 | -0.3
C[C@@H]1CN([C@@H](C)CO)C(=O)CCCn2nncc2CO[C@@H]1CN(C)S(=O)(=O)c1ccccc1 | 0.2 | -2.2 | -4.2 | 2.3 | 4.1
Cc1ccc2c(c1)-c1c(cnn1CC(=O)NC(C)CCc1ccco1)CO2 (stereo unspecified) | 10.7 | 23.3* | -3.4 | -3.0 | 1.6
CCCC(=O)N1CCC[C@]2(CC[C@@H](CCC(=O)N(CC)CC)O2)C1 | -2.2 | -0.5 | 2.3 | . | -2.3

Source: PubChem BioAssay
